Reference: ChEMBL document CHEMBL5653613 (Mol Cancer Ther, 2013)
Active and inactive are the calls of the source. The calls are words filed in the database; no cut-off is given here.

Assays:
[1] = tested on: T47D; test: Inhibition of clonogenic growth in human T47D cells incubated for 10 days by Hema-3 staining based microscopy; type: functional, cell-based; conditions: dose 1-5 µmol/L, time 10.0 day
Method in brief: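 Colonies were stained with Hema-3, photographed under a microscope with a CCD camera, counted in duplicate, and expressed as % of control. Results are shown from 1 of 2 experiments.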

[2] = tested on: ZR-75-1; test: Cytotoxicity against human ZR-75-1 cells at 1 to 2.5 umol/L incubated for 72 hrs by MTS assay; type: functional, cell-based; conditions: dose 1-2.5 µmol/L
[3] = tested on: ZR-75-1; test: Induction of apoptosis in human ZR-75-1 cells assessed as rate of apoptotic cell death at 5 umol/L by annexin V/PI staining based flow cytometry relative to control; type: functional; conditions: dose 5 µmol/L; at 5 µM
[4] = tested on: MCF7; test: Induction of apoptosis in human MCF7 cells assessed as late cells at 5 umol/L incubated for 3 days by Annexin V/PI staining based flow cytometry (reference value: 1.4 %); type: functional; conditions: dose 5 µmol/L; time 3 day; at 5 µM
[5] = tested on: T47D; test: Induction of polyploidy in human T47D cell at 5 umol/L by microscopic analysis; type: functional, cell-based; conditions: dose 5.0 µmol/L, time 72.0 hrs, TDE = time-dependent effect
[6] = tested on: ZR-75-1; test: Induction of polyploidy in human ZR-75-1 cells at 5 umol/L by microscopic analysis; type: functional, cell-based; conditions: dose 5.0 µmol/L, time 72.0 hrs, TDE = time-dependent effect
[7] = tested on: T47D; test: Induction of polyploidy in human T47D cells at 5 uM incubated for 72 hrs by microscopic analysis; type: functional, cell-based
Method in brief: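 Cells stained with Hema-3 and photographed under a light microscope with CCD camera. Polyploid cells scored as percent of the population.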

[8] = tested on: ZR-75-1; test: Inhibition of cell proliferation of human ZR-75-1 cells with RON-/- at 5 umol/L incubated for 72 hrs followed by media replacement without compound measured upto 10 days by microscopic analysis; type: functional, cell-based; conditions: dose 5.0 µmol/L
[9] = tested on: ZR-75-1; test: Induction of polyploidy in human ZR-75-1 cells assessed as cells with 16N chromosome contents at 5 uM incubated for 24 hrs by PI staining based flow cytometry (reference value: 0); type: functional
[10] = tested on: ZR-75-1; test: Induction of polyploidy in human ZR-75-1 cells assessed as cells with 4N chromosome contents at 5 uM incubated for 48 hrs by PI staining based flow cytometry (reference value: 35); type: functional
[11] = tested on: ZR-75-1; test: Induction of polyploidy in human ZR-75-1 cells assessed as cells with 2N chromosome contents at 5 uM incubated for 72 hrs by PI staining based flow cytometry (reference value: 48); type: functional
[12] = tested on: T47D; test: Disruption of microtubule dynamics in human T47D cells assessed as condensed irregular-shaped chromosomes at 5 umol/L incubated for 24 hrs by immunofluorescence staining based analysis; type: functional, cell-based; conditions: dose 5.0 µmol/L
Method in brief: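 T-47D cells (1 × 10^6/dish) in RPMI-1640 with 5% FBS were treated with or without 5 µmol/L for 24, 48 and 72 h. Cells were fixed in cold acetone and stained with mouse anti-α-tubulin or anti-γ-tubulin, then an FITC anti-mouse IgG secondary, plus DAPI. Fluorescence microscopy, 200× magnification.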

CCOc1ccn(-c2ccc(F)cc2)c(=O)c1C(=O)Nc1ccc(Oc2ccnc(N)c2Cl)c(F)c1 [BMS-777607]
inhibition [1]: Dose-Dependent Effect | Activity [2]: inactive | Activity [3]: 9.7% | Activity [4]: 2% | Activity [5]: Tde | Activity [6]: Tde | Activity [7]: Active | inhibition [8]: inactive | Activity [9]: 5 | Activity [10]: 12 | Activity [11]: 5 | Activity [12]: Active
